Converted amounts (≈) assume the structure as drawn.
How the values were obtained:
Bacillus subtilis [1] = test: Induction of liaH gene expression in Bacillus subtilis W168 by microarray analysis; assay type: functional
How it was run: (§1)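 W168 grown in Ca2+-supplemented Mueller-Hinton broth at 37°C to OD600 0.4, split, and one half exposed to 1 μg/ml daptomycin for 20 min. Total RNA from three biological replicates; cDNA labeled with Alexa Fluor 555/647 and co-hybridized at 42°C for 16–18 h. Genes with summed intensity <20 or SD > mean were dropped. Fold change is treated/untreated signal, from ≥6 spot measurements.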

Bacillus subtilis [2] = test: Antibacterial activity against liaH and pspA gene-deficient Bacillus subtilis CU1065 mutant by liquid growth inhibition assay; assay type: functional
How it was run: (§2)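 Daptomycin MIC by liquid growth inhibition. Overnight cultures diluted 1:100, grown to mid-log, rediluted to 5 × 10^5 CFU/ml in Mueller-Hinton broth with 50 mg/liter Ca2+. At least 10 concentrations near the predicted MIC, plus a no-drug control, added at start; 200 μl. OD600 read every 20 min for 24 h at 37°C with shaking. Inhibition: 24 h OD600 <0.05. MIC is the mode of at least triplicates.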

Bacillus subtilis [3] = test: Decrease in ywdE gene expression in Bacillus subtilis W168 by microarray analysis; assay type: functional; how it was run: as §1
Bacillus subtilis [4] = test: Antibacterial activity against Bacillus subtilis CU1065 harboring IPTG-induced pgsA by liquid growth inhibition assay; assay type: functional; how it was run: as §2
Bacillus subtilis [5] = test: Increase in yfiC gene expression in Bacillus subtilis W168 by microarray analysis
Bacillus subtilis [6] = test: Antibacterial activity against liaH and sigW gene-deficient Bacillus subtilis CU1065 mutant by liquid growth inhibition assay; assay type: functional; how it was run: as §2
Bacillus subtilis [7] = test: Antibacterial activity against liaIH and mprF gene-deficient Bacillus subtilis W168 mutant by liquid growth inhibition assay; assay type: functional; how it was run: as §2
Bacillus subtilis [8] = test: Decrease in yxeQ gene expression in Bacillus subtilis W168 by microarray analysis; assay type: functional; how it was run: as §1
Bacillus subtilis [9] = test: Induction of maf gene expression in Bacillus subtilis W168 by microarray analysis; assay type: functional; how it was run: as §1
Bacillus subtilis [10] = test: Antibacterial activity against sigWM gene-deficient Bacillus subtilis CU1065 double mutant by liquid growth inhibition assay; assay type: functional; how it was run: as §2
Bacillus subtilis [11] = test: Antibacterial activity against sigMWX and liaIH gene-deficient Bacillus subtilis CU1065 mutant by liquid growth inhibition assay; assay type: functional; how it was run: as §2
Bacillus subtilis [12] = test: Antibacterial activity against ywnE gene-deficient Bacillus subtilis CU1065 mutant by liquid growth inhibition assay; assay type: functional; how it was run: as §2
Bacillus subtilis [13] = test: Induction of sigM gene expression in Bacillus subtilis W168 by microarray analysis; assay type: functional; how it was run: as §1
Bacillus subtilis [14] = test: Antibacterial activity against liaIHGFSR gene-deficient Bacillus subtilis W168 mutant by liquid growth inhibition assay; assay type: functional; how it was run: as §2
Bacillus subtilis [15] = test: Antibacterial activity against Bacillus subtilis CU1065 mutant by liquid growth inhibition assay; assay type: functional; how it was run: as §2
Bacillus subtilis [16] = test: Antibacterial activity against pspA gene-deficient Bacillus subtilis CU1065 mutant by liquid growth inhibition assay; assay type: functional; how it was run: as §2
Bacillus subtilis [17] = test: Decrease in rpmB gene expression in Bacillus subtilis W168 by microarray analysis; assay type: functional; how it was run: as §1
Bacillus subtilis [18] = test: Induction of yhcY gene expression in Bacillus subtilis W168 by microarray analysis; assay type: functional; how it was run: as §1
Bacillus subtilis [19] = test: Decrease in yvpB gene expression in Bacillus subtilis W168 by microarray analysis; assay type: functional; how it was run: as §1
Bacillus subtilis [20] = test: Induction of liaI gene expression in Bacillus subtilis W168 by microarray analysis; assay type: functional; how it was run: as §1
Bacillus subtilis [21] = test: Decrease in degR gene expression in Bacillus subtilis W168 by microarray analysis; assay type: functional; how it was run: as §1
Bacillus subtilis [22] = test: Antibacterial activity against liaIH, mprF and pspA gene-deficient Bacillus subtilis CU1065 mutant by liquid growth inhibition assay; assay type: functional; how it was run: as §2
Bacillus subtilis [23] = test: Antibacterial activity against des gene-deficient Bacillus subtilis W168 mutant by liquid growth inhibition assay; assay type: functional; how it was run: as §2
Bacillus subtilis [24] = test: Induction of liaG gene expression in Bacillus subtilis W168 by microarray analysis; assay type: functional; how it was run: as §1
Bacillus subtilis [25] = test: Antibacterial activity against liar gene-deficient Bacillus subtilis W168 mutant by liquid growth inhibition assay; assay type: functional; how it was run: as §2
Bacillus subtilis [26] = test: Antibacterial activity against sigMWX gene-deficient Bacillus subtilis CU1065 triple mutant by liquid growth inhibition assay; assay type: functional; how it was run: as §2
Bacillus subtilis [27] = test: Decrease in yknU gene expression in Bacillus subtilis W168 by microarray analysis; assay type: functional; how it was run: as §1
Bacillus subtilis [28] = test: Antibacterial activity against des and pspA gene-deficient Bacillus subtilis W168 mutant by liquid growth inhibition assay
Bacillus subtilis [29] = test: Induction of ydjP gene expression in Bacillus subtilis W168 by microarray analysis; assay type: functional; how it was run: as §1
Bacillus subtilis [30] = test: Induction of yebC gene expression in Bacillus subtilis W168 by microarray analysis; assay type: functional; how it was run: as §1
Bacillus subtilis [31] = test: Induction of murG gene expression in Bacillus subtilis W168 by microarray analysis; assay type: functional; how it was run: as §1
Bacillus subtilis [32] = test: Antibacterial activity against mprF and pspA gene-deficient Bacillus subtilis CU1065 mutant by liquid growth inhibition assay; assay type: functional; how it was run: as §2
Bacillus subtilis [33] = test: Decrease in yvcB gene expression in Bacillus subtilis W168 by microarray analysis; assay type: functional; how it was run: as §1
Bacillus subtilis [34] = test: Antibacterial activity against liaIH and pspA gene-deficient Bacillus subtilis CU1065 mutant by liquid growth inhibition assay; assay type: functional; how it was run: as §2
Bacillus subtilis [35] = test: Induction of murB gene expression in Bacillus subtilis W168 by microarray analysis; assay type: functional; how it was run: as §1
Bacillus subtilis [36] = test: Induction of sdpI gene expression in Bacillus subtilis W168 by microarray analysis; assay type: functional; how it was run: as §1
Bacillus subtilis [37] = test: Antibacterial activity against psd gene-deficient Bacillus subtilis CU1065 mutant by liquid growth inhibition assay; assay type: functional; how it was run: as §2
Bacillus subtilis [38] = test: Decrease in rpsT gene expression in Bacillus subtilis W168 by microarray analysis; assay type: functional; how it was run: as §1
Bacillus subtilis [39] = test: Induction of yvrI gene expression in Bacillus subtilis W168 by microarray analysis; assay type: functional
How it was run: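 W168 cultures in Mueller-Hinton broth with 50 mg/liter Ca2+, 37°C with shaking, grown to mid-log phase (OD600 0.4) from a 1:1,000 overnight dilution. Split: one half given 1 μg/ml daptomycin for 20 min, the other left untreated. Total RNA from three biological replicates; cDNA labeled with Alexa Fluor 555 or 647 and hybridized 16 to 18 h at 42°C. Induction = treated/untreated signal intensity, duplicate spots on three arrays.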

Bacillus subtilis [40] = test: Antibacterial activity against Bacillus subtilis W168 mutant by liquid growth inhibition assay; assay type: functional; how it was run: as §2
Bacillus subtilis [41] = test: Antibacterial activity against pssA gene-deficient Bacillus subtilis CU1065 mutant by liquid growth inhibition assay; assay type: functional; how it was run: as §2
Bacillus subtilis [42] = test: Induction of liaF gene expression in Bacillus subtilis W168 by microarray analysis; assay type: functional; how it was run: as §1
Bacillus subtilis [43] = test: Induction of yocH gene expression in Bacillus subtilis W168 by microarray analysis; assay type: functional; how it was run: as §1
Bacillus subtilis [44] = test: Antibacterial activity against liaF gene-deficient Bacillus subtilis W168 mutant by liquid growth inhibition assay; assay type: functional; how it was run: as §2
Bacillus subtilis [45] = test: Induction of yqjL gene expression in Bacillus subtilis W168 by microarray analysis; assay type: functional; how it was run: as §1
Bacillus subtilis [46] = test: Antibacterial activity against psd and mprF gene-deficient Bacillus subtilis CU1065 mutant by liquid growth inhibition assay; assay type: functional; how it was run: as §2
Bacillus subtilis [47] = test: Antibacterial activity against Bacillus subtilis CU1066 with depletion in pgsA gene by liquid growth inhibition assay; assay type: functional; conditions: CU1065, in the assay text read “CU1065” for “CU1066”
How it was run: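 Liquid growth inhibition in Mueller-Hinton broth with 50 mg/liter Ca2+. Overnight cultures diluted 1:100, grown to mid-log, rediluted to 5 × 10^5 CFU/ml, then given at least 10 daptomycin concentrations near the predicted MIC plus a drug-free control. OD600 read every 20 min for 24 h at 37°C with shaking. MIC is the mode of at least triplicates of the lowest concentration giving final OD600 <0.05.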

Bacillus subtilis [48] = test: Induction of bcrC gene expression in Bacillus subtilis W168 by microarray analysis; assay type: functional; how it was run: as §1
Bacillus subtilis [49] = test: Decrease in ywdD gene expression in Bacillus subtilis W168 by microarray analysis; assay type: functional; how it was run: as §1
Bacillus subtilis [50] = test: Induction of yuaF gene expression in Bacillus subtilis W168 by microarray analysis; assay type: functional; how it was run: as §1

## CCCCCCCCCC(=O)N[C@@H](Cc1c[nH]c2ccccc12)C(=O)N[C@H](CC(N)=O)C(=O)N[C@@H](CC(=O)O)C(=O)N[C@@H]1C(=O)NCC(=O)N[C@@H](CCCN)C(=O)N[C@@H](CC(=O)O)C(=O)N[C@H](C)C(=O)N[C@@H](CC(=O)O)C(=O)NCC(=O)N[C@H](CO)C(=O)N[C@@H]([C@H](C)CC(=O)O)C(=O)N[C@@H](CC(=O)c2ccccc2N)C(=O)O[C@@H]1C
Bacillus subtilis [1]
  fold change (FC): 1336
Bacillus subtilis [2]
  MIC: 0.2 µg/mL (≈ 0.123 µM)
Bacillus subtilis [3]
  fold change (FC): 9.9
Bacillus subtilis [4]
  MIC: 1 µg/mL (≈ 0.617 µM)
Bacillus subtilis [5]
  fold change (FC): 3.5
Bacillus subtilis [6]
  MIC: 0.3 µg/mL (≈ 0.185 µM)
Bacillus subtilis [7]
  MIC: 0.2 µg/mL (≈ 0.123 µM)
Bacillus subtilis [8]
  fold change (FC): 0.5
Bacillus subtilis [9]
  fold change (FC): 2.5
Bacillus subtilis [10]
  MIC: 0.7 µg/mL (≈ 0.432 µM)
Bacillus subtilis [11]
  MIC: 0.2 µg/mL (≈ 0.123 µM)
Bacillus subtilis [12]
  MIC: 1 µg/mL (≈ 0.617 µM)
Bacillus subtilis [13]
  fold change (FC): 2.1
Bacillus subtilis [14]
  MIC: 0.3 µg/mL (≈ 0.185 µM)
Bacillus subtilis [15]
  MIC: 1 µg/mL (≈ 0.617 µM)
Bacillus subtilis [16]
  MIC: 1 µg/mL (≈ 0.617 µM)
Bacillus subtilis [17]
  fold change (FC): 0.5
Bacillus subtilis [18]
  fold change (FC): 3.3
Bacillus subtilis [19]
  fold change (FC): 14
Bacillus subtilis [20]
  fold change (FC): 1294
Bacillus subtilis [21]
  fold change (FC): 0.5
Bacillus subtilis [22]
  MIC: 0.2 µg/mL (≈ 0.123 µM)
Bacillus subtilis [23]
  MIC: 0.9 µg/mL (≈ 0.555 µM)
Bacillus subtilis [24]
  fold change (FC): 283
Bacillus subtilis [25]
  MIC: 0.5 µg/mL (≈ 0.309 µM)
Bacillus subtilis [26]
  MIC: 0.6 µg/mL (≈ 0.37 µM)
Bacillus subtilis [27]
  fold change (FC): 7.8
Bacillus subtilis [28]
  MIC: 0.9 µg/mL (≈ 0.555 µM)
Bacillus subtilis [29]
  fold change (FC): 2
Bacillus subtilis [30]
  fold change (FC): 3.6
Bacillus subtilis [31]
  fold change (FC): 2.4
Bacillus subtilis [32]
  MIC: 0.5 µg/mL (≈ 0.309 µM)
Bacillus subtilis [33]
  fold change (FC): 27
Bacillus subtilis [34]
  MIC: 0.2 µg/mL (≈ 0.123 µM)
Bacillus subtilis [35]
  fold change (FC): 2
Bacillus subtilis [36]
  fold change (FC): 8.9
Bacillus subtilis [37]
  MIC: 1 µg/mL (≈ 0.617 µM)
Bacillus subtilis [38]
  fold change (FC): 0.5
Bacillus subtilis [39]
  fold change (FC): 574
Bacillus subtilis [40]
  MIC: 1 µg/mL (≈ 0.617 µM)
Bacillus subtilis [41]
  MIC: 1 µg/mL (≈ 0.617 µM)
Bacillus subtilis [42]
  fold change (FC): 149
Bacillus subtilis [43]
  fold change (FC): 0.5
Bacillus subtilis [44]
  MIC: 1 µg/mL (≈ 0.617 µM)
Bacillus subtilis [45]
  fold change (FC): 7.8
Bacillus subtilis [46]
  MIC: 0.9 µg/mL (≈ 0.555 µM)
Bacillus subtilis [47]
  MIC: 8 µg/mL (≈ 4.94 µM)
Bacillus subtilis [48]
  fold change (FC): 3.1
Bacillus subtilis [49]
  fold change (FC): 5.3
Bacillus subtilis [50]
  fold change (FC): 4.8

From ChEMBL document CHEMBL1649137, “Genetic analysis of factors affecting susceptibility of Bacillus subtilis to daptomycin” (2009)
